Calls of active or inactive are those of the source. The calls are words filed in the database; no cut-off is given here.
Legend:
[1] = Therapeutic ratio of IC50 for HFF1 cells to IC50 for human NU04 cells
Outline: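 Ratio of two growth-inhibition IC50s, HFF-1 normal human fibroblasts over NU04 glioma cells. Cells were grown as monolayers at 37 °C in 5% CO2, with NU04 seeded at 4000 cells/well. After overnight attachment, cells were exposed to compound or vehicle for 72 h. MTT (3 mg/mL) was added for 4 h, and formazan dissolved in DMSO was read at 570 nm. IC50s came from nonlinear regression of log concentration-response curves, with at least three independent experiments.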

[2] = target: T1, Protein disulfide-isomerase (Homo sapiens, UniProt P07237); assay: Inhibition of recombinant human N-terminal His-tagged PDI expressed in Escherichia coli BL21 (DE3) pLysS assessed as reduction in enzyme-mediated bovine insulin aggregation at 40 uM measured after 1 hr in presence of 5 mM NAC
Outline: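 Compounds pretreated with NAC for 30 min at 37 °C, then added to the insulin reductase assay at final 40 μM compound with 0, 1, 2 or 5 mM NAC. The assay uses 0.4 μM PDI preincubated 1 h at 37 °C, then DTT and bovine insulin, read at 620 nm, with % activity at 80 min.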
Target sequence in this assay (P07237 18-508 limits assumed): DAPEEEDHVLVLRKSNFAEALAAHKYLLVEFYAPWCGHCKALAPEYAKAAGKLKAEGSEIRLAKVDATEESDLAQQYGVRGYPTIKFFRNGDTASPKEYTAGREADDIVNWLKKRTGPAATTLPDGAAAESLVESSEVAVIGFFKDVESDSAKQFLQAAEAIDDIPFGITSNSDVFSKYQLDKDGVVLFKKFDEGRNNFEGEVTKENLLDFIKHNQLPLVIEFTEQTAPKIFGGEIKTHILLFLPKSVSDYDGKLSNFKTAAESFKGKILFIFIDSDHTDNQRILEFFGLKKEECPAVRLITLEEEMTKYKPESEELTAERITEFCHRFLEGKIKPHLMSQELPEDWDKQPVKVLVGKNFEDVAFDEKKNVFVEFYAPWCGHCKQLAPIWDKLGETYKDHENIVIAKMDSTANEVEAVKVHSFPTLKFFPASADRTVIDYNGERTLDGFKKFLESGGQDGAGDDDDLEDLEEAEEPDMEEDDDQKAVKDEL

[3] = target: T1, Protein disulfide-isomerase; assay: Inhibition of recombinant human N-terminal His-tagged PDI expressed in Escherichia coli BL21 (DE3) pLysS assessed as reduction in enzyme-mediated bovine insulin aggregation
Target sequence in this assay (P07237 whole entry): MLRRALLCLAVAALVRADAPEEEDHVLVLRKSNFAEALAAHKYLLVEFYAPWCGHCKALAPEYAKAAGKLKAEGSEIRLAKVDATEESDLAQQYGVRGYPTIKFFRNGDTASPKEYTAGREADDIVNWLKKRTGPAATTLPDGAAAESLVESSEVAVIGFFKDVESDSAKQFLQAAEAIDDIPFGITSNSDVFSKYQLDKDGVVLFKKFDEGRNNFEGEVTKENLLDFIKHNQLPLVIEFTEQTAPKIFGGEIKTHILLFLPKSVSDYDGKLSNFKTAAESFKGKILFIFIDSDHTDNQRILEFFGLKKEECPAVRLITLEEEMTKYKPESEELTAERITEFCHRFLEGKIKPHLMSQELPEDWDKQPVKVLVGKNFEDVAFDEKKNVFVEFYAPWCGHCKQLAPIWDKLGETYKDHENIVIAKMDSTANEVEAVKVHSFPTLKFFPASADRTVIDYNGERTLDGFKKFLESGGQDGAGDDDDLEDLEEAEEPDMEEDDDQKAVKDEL

[4] = target: Eukaryotic translation initiation factor 2 subunit 1 (Homo sapiens) (UniProt P05198); assay: Induction of EIF2alpha phosphorylation in human A172 cells at 20 uM measured after 2 hrs by Western blot analysis; type: cell-based
[5] = target: Eukaryotic translation initiation factor 2 subunit 1 (Homo sapiens) (UniProt P05198); assay: Induction of EIF2alpha phosphorylation in human U87MG cells at 20 uM measured after 2 hrs by Western blot analysis; type: cell-based
Outline: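 eIF2α phosphorylation in U87MG cells after 2 h with 1 µM PACMA31 or 20 µM analogues; tunicamycin 10 µg/mL as comparator. Lysates (Tris/NaCl/Triton/SDS, sonicated) quantified by BCA; 30 µg protein separated on 10% gels, blotted to PVDF, probed for phospho-eIF2α, detected by fluorescence.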

[6] = test system: U-87 MG; assay: Down regulation of MMP9 expression in human U87MG cells at 10 uM measured after 24 hrs by Western blot analysis; type: functional, cell-based; details: U-87MG ATCC
[7] = test system: A 172; assay: Effect on PDI expression in human A172 cells at 20 uM measured after 24 hrs by Western blot analysis; type: functional, cell-based
[8] = test system: U-87 MG; assay: Cytotoxicity against human U87MG cells assessed as inhibition of cell growth measured after 72 hrs by MTT assay; type: functional, cell-based, U-87MG ATCC; details: Homo sapiens, U-87 MG, 72 h; read-out: IC50
Outline: (§1)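 A172 and NU04 cells were seeded at 4000 cells/well and U87MG at 5000 cells/well, incubated overnight at 37 °C, 5% CO2, then exposed to compound or vehicle for 72 h. MTT (3 mg/mL) was added for 4 h, formazan was dissolved in DMSO, and absorbance was read at 570 nm. IC50 came from nonlinear regression; mean ± SD of at least three experiments.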

[9] = test system: Protein disulfide-isomerase (Homo sapiens), P07237 [H256A]; assay: Inhibition of recombinant human N-terminal His-tagged PDI H256A mutant expressed in Escherichia coli BL21 (DE3) pLysS at 10 uM assessed as reduction in enzyme-mediated bovine insulin aggregation
Outline: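 Insulin reductase assay against H256A PDI: 0.4 μM enzyme preincubated with compounds at 10 μM for 1 h at 37 °C in 100 mM sodium phosphate, 2 mM EDTA, 8 μM DTT, pH 7.0. Then 500 μM DTT and 130 μM bovine insulin added; aggregation read at 620 nm at room temperature. Activity % from OD change at 0 and 80 min, relative to PDI and DTT-only controls; three experiments.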

[10] = test system: Protein disulfide-isomerase (Homo sapiens), P07237 [H256A]; assay: Binding affinity to recombinant human N-terminal His-tagged PDI H256A mutant expressed in Escherichia coli BL21 (DE3) pLysS assessed as change in melting temperature at 100 uM by ROX dye based thermal shift assay
Outline: (§2)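 Purified wild-type, C53S/C397S or H256A PDI at 0.5 mg/mL in 50 mM Tris, pH 7.0, with or without 100 μM compound, was mixed with ROX dye in a 20 µL well. DMSO (5% in buffer) was the control. Samples were heated 25–99 °C at 1 °C/min, and the Boltzmann melting temperature shift versus DMSO was reported. Mean ± SD of three experiments.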

[11] = test system: HFF-1; assay: Cytotoxicity against HFF1 cells assessed as inhibition of cell growth measured after 72 hrs by MTT assay; type: cell-based; details: Homo sapiens, HFF-1, 72 h
Outline: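 Cells grown as monolayers at 37 °C, 5% CO2, seeded and left overnight, then exposed to drug or vehicle for 72 h. MTT (20 μL of 3 mg/mL) added for 4 h, supernatant removed, formazan dissolved in DMSO, absorbance read at 570 nm. IC50 from nonlinear regression of log concentration–response curves; at least three independent experiments.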

[12] = test system: A 172; assay: Antimigratory activity against human A172 cells assessed as reduction in cell migration towards wound area at 10 uM measured after 24 hrs by Giemsa staining based microscopic analysis; type: functional
Outline: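 A172 cells plated at 50,000 cells/well, incubated overnight at 37 °C, 5% CO2, then held 24 h in serum-free DMEM. A scratch was made, compounds were added, and cells grew 24 h until DMSO-control wells closed. Cells were Giemsa-stained and imaged at 10X.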

[13] = target: T1, Protein disulfide-isomerase; assay: Binding affinity to recombinant human N-terminal His-tagged PDI expressed in Escherichia coli BL21 (DE3) pLysS assessed as increase in melting temperature by ROX dye based thermal shift assay; outline: as §2
Target sequence in this assay (P07237 18-508 limits assumed): as the sequence (P07237 18-508 limits assumed) above

[14] = test system: U-87 MG; assay: Inhibition of colony formation in human U87MG cells […] by crystal violet staining based assay; type: functional, cell-based; details: U-87MG ATCC
Outline: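 Clonogenicity: U87MG cells seeded at 200 cells/well, left overnight, treated 24 h, then medium replaced and cells grown ten days. Stained 30 min with crystal violet, washed, imaged; normalized well intensity from three independent experiments.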

[15] = test system: U-87 MG; assay: Induction of endoplasmic reticulum stress in human U87MG cells assessed as increase in GRP78 expression at 20 uM measured after 24 hrs by Western blot analysis; type: functional, cell-based; details: U-87MG ATCC
Outline: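 ER-stress immunoblot: 0.5 x 10^6 U87MG cells/well treated for 24 h with 20 µM analogues, 1 µM PACMA31 or DMSO; tunicamycin 10 µg/mL for 2 or 24 h as positive control. Lysis in Tris/NaCl/Triton/SDS buffer with sonication; 30 µg protein on 10% gels, transferred to PVDF, GRP78 probed, fluorescence imaging.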

[16] = Cytotoxicity against human NU04 cells assessed as inhibition of cell growth measured after 72 hrs by MTT assay; type: functional, cell-based; details: Homo sapiens, 72 h; read-out: IC50; outline: as §1
[17] = test system: A 172; assay: Antimigratory activity against human A172 cells at 30 uM measured after 4 hrs by Giemsa staining based transwell migration assay; type: functional, cell-based
Outline: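 A172 cells (1 x 10^5) were treated with compound and seeded into inserts with 8.0 μm PET membrane in serum-free medium. DMEM with 10% FBS was in the lower well; wells without FBS served as control. After 4 h, migrated cells were Giemsa-stained and imaged at 10X, 5 fields per well.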

[18] = target: T1, Protein disulfide-isomerase; assay: Binding affinity to recombinant human N-terminal His-tagged PDI expressed in Escherichia coli BL21 (DE3) pLysS by isothermal titration calorimetry
Target sequence in this assay (P07237 whole entry): as the sequence (P07237 whole entry) above

Eukaryotic translation initiation factor 2 subunit 1 (Homo sapiens), sequence (P05198 whole entry): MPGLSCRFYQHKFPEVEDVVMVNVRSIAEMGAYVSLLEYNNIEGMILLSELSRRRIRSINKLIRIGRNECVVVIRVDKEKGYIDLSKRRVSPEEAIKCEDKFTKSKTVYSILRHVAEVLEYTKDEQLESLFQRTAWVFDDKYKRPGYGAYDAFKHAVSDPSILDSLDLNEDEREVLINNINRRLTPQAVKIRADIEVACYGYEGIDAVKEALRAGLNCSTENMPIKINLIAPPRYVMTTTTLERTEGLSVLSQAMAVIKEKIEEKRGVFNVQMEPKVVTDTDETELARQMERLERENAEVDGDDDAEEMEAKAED
Protein disulfide-isomerase (Homo sapiens), P07237 [H256A], sequence (P07237 whole entry H256A): as the sequence (P07237 whole entry) above, with H256A counted along it

inhibition [2]	IC50 [3]	Activity [4]	Activity [5]	inhibition [9]	Activity [10]	Activity [13]	Kd [18]	Kd ([18]; read-out: Kd)	SMILES	Ratio IC50 [1]	Activity [6]	Activity [7]	IC50 [8]	IC50 [11]	Activity [12]	inhibition [14]	Activity [15]	IC50 [16]	Activity [17]
Active	0.35 µM	Active	Active	inactive	Active	Dose-dependent effect	–	–	O=C(/C=C/c1ccc(-c2cccnc2)cc1)c1cccc(O)c1	4.57	Active	inactive	10.7 µM	22.5 µM	Active	Dose-dependent effect	Active	4.9 µM	–
inactive	0.81 µM	Active	Active	Active	Active	Dose-dependent effect	Nd(Insoluble)	–	CCCCCN(CCCCC)S(=O)(=O)c1ccc(C(=O)/C=C/c2cccc(O)c2)cc1	3.85	Active	inactive	15 µM	29.2 µM	Active	Dose-dependent effect	Active	7.6 µM	Active
inactive	0.12 µM	Active	Active	inactive	Active	Dose-dependent effect	Nd(Insoluble)	–	COC(=O)c1cccc(/C=C/C(=O)c2cccc(O)c2)c1	0.77	–	inactive	16.5 µM	17.4 µM	Active	Dose-dependent effect	Active	22.7 µM	–
Active	–	Active	Active	inactive	inactive	–	–	9.1 µM	N#Cc1cccc(/C=C/C(=O)c2ccc(O)cc2)c1	5.8	–	inactive	10.3 to 10.7 µM	91.2 µM	Active	Dose-dependent effect	Active	15.7 µM	Active
–	0.16 µM	Active	Active	inactive	–	–	–	–	CCCCCN(CCCCC)S(=O)(=O)c1ccc(C(=O)/C=C/c2cccc(C#N)c2)cc1	0.67	Active	inactive	5.6 µM	3.4 µM	Active	Dose-dependent effect	Active	5 µM	Active

Source: ChEMBL document CHEMBL4390639, “Design, Synthesis, and Biological Evaluation of Novel Allosteric Protein Disulfide Isomerase Inhibitors” (J Med Chem, 2019)
